Test results published in ChEMBL document CHEMBL1123247, “Nucleoside conjugates. 7. Synthesis and antitumor activity of 1-beta-D-arabinofuranosylcytosine conjugates of ether lipids” (J Med Chem, 1986).
Where “and” joins values, the source holds several entries; their conditions need not be identical. Equal entries are not always repeated.

Key:
[1] = tested on: L1210; assay: Antitumor activity was determined against the ip implanted L1210 leukemia in mice by percent increase in life span at 26 and 51 mg/kg (treatment of 1-5qd schedule) dosage; type: functional, Mus musculus; settings: route intraperitoneal
In short: (§1)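 DBA/2J mice in groups of 6 (wt 23-28 g) were inoculated ip with 1×10^6 L1210 cells on day 0. Dosing was ip from 24 h, in 0.9% NaCl with 0.5% Tween-80 (conjugates sonicated), across a range of doses. Mice were observed daily until death or 45 days. Median T/C was computed from survivors per NCI protocols, and ILS = (T/C − 1)×100.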

[2] = tested on: L1210; assay: Antitumor activity was determined against the ip implanted L1210 leukemia in mice by range in survival days at 26 and 51 mg/kg (treatment of 1-5qd schedule) dosage; Range is 11-12; type: functional, Mus musculus; settings: route intraperitoneal
In short: (§2)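 DBA/2J mice, 23-28 g, in groups of 6, were inoculated ip with 1×10^6 L1210 cells on day 0. Dosing was ip starting 24 h later on the stated daily schedules. Conjugates were given as sonicated solutions and reference prodrugs as suspensions in 0.9% NaCl with 0.5% Tween-80. Mice were observed daily until death or 45 days. Median survival T/C was calculated from survivors per NCI protocols.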

[3] = tested on: L1210; assay: Antitumor activity was determined against the ip implanted L1210 leukemia in mice by median survival time at 131 adn 258 mg/kg (treatment of 1qd schedule) dosage; 8.0/8.0; settings: route intraperitoneal
[4] = tested on: L1210; assay: Antitumor activity was determined against the ip implanted L1210 leukemia in mice by percent increase in life span at 131 and 258 mg/kg (treatment of 1qd schedule) dosage; type: functional, Mus musculus; settings: route intraperitoneal; in short: as §1
[5] = tested on: L1210; assay: Antitumor activity against the ip implanted L1210 leukemia in mice expressed as optimal dose (1-5qd treatment schedule) required to produce greatest increase in life span was determined; type: functional, Mus musculus
In short: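 DBA/2J mice, groups of 6 (23-28 g), were inoculated ip with 1 × 10^6 L1210 cells on day 0. Dosing was ip from 24 h, in 0.9% NaCl with 0.5% Tween-80 (sonicated solution or suspension). Mice were observed daily until death or day 45. Median survival T/C followed NCI protocols, and ILS = (T/C − 1) × 100. Active range means doses giving ILS ≥25%; optimal dose means greatest ILS.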

[6] = tested on: L1210; assay: Antitumor activity was determined against the ip implanted L1210 leukemia in mice by change in […] at 131 and 258 mg/kg (treatment of 1qd schedule) dosage; type: functional, Mus musculus; settings: route intraperitoneal
In short: (§3)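 DBA/2J mice, 6 per group (wt 23-28 g), inoculated ip with 1×10^6 L1210 cells on day 0. Treatment was given ip in 0.9% NaCl with 0.5% Tween-80, starting 24 h later. Weight change was taken on day 8. Mice were observed daily until death or 45 days. Median survival T/C and %ILS = (T/C − 1) × 100 came from survivors per NCI protocols, and 45-day survivors were counted.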

[7] = tested on: L1210; assay: Antitumor activity was determined against the ip implanted L1210 leukemia in mice by 45-day survivors in mice at 26 and 51 mg/kg (treatment of 1-5qd schedule) dosage; type: functional, Mus musculus; settings: route intraperitoneal; in short: as §1
[8] = tested on: L1210; assay: Antitumor activity was determined against the ip implanted L1210 leukemia in mice by median survival time at 26 and 51 mg/kg (treatment of 1-5qd schedule) dosage; 11.0/8.0; settings: route intraperitoneal
[9] = tested on: L1210; assay: Antitumor activity was determined against the ip implanted L1210 leukemia in mice by 45-day survivors in mice at 131 and 258 mg/kg (treatment of 1qd schedule) dosage; type: functional, Mus musculus; settings: route intraperitoneal; in short: as §1
[10] = tested on: L1210; assay: Antitumor activity was determined against the ip implanted L1210 leukemia in mice by range in survival days at 131 and 258 mg/kg (treatment of 1qd schedule) dosage; Range is 8-9; type: functional, Mus musculus; settings: route intraperitoneal; in short: as §2
[11] = tested on: L1210; assay: Antitumor activity was determined against the ip implanted L1210 leukemia in mice by change in […] at 26 and 51 mg/kg (treatment of 1-5qd schedule) dosage; type: functional, Mus musculus; settings: route intraperitoneal; in short: as §3
[12] = tested on: CML/BC; assay: Compound was tested for the inhibition of CML/BC(chronic myeloid leukemia, blast crisis); type: functional, cell-based; settings: Homo sapiens
In short: (§4)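 Human leukemia and solid tumor cells in culture were exposed to compound for 48 h. Viability was scored by trypan blue dye exclusion. IC50 (50% inhibition) was estimated from response curves of three separate experiments.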

[13] = tested on: Glioblastoma cell line; assay: Compound was tested for the inhibition of glioblastoma; type: functional, cell-based; settings: Homo sapiens; in short: as §4
[14] = tested on: NSCLC; assay: Compound was tested for the inhibition of non- small cell lung cancer; type: functional, cell-based; settings: Homo sapiens; in short: as §4
[15] = tested on: HL-60; assay: Compound was tested for the inhibition of human HL60 Leukemia; type: functional, cell-based; in short: as §4
[16] = tested on: Small cell lung cancer cell line; assay: Compound was tested for the inhibition of small cell lung cancer; type: functional, cell-based; settings: Homo sapiens; in short: as §4
[17] = tested on: AMML; assay: Compound was tested for the inhibition of AMML (acute myelomonocytic leukemia); type: functional, cell-based; settings: Homo sapiens; in short: as §4

Structure (SMILES)	ILS [1]	Range [2]	median survival time [3]	ILS [4]	Optimal dose [5]	Weight change [6]	Survivors [7]	median survival time [8]	Survivors [9]	Range [10]	Weight change [11]	IC50 [12]	IC50 [13]	IC50 [14]	IC50 [15]	IC50 [16]	IC50 [17]
CCCCCCCCCCCCCCCCOCC(COP(=O)(O)O)OC(=O)CCCCCCCCCCCCCCC.Nc1ccn([C@@H]2O[C@H](COP(=O)(O)O)[C@@H](O)[C@@H]2O)c(=O)n1 (racemic)	38	11	8 days	0	26 mg and 51 mg	-0.8 g mouse-1	0	11 days	0	8	1.1 g mouse-1	–	–	–	–	–	–
CCCCCCCCCCCCCCCCCCOCC(COP(=O)([O-])OCC[N+](C)(C)C)OC.Nc1ccn([C@@H]2O[C@H](CO)[C@@H](O)[C@@H]2O)c(=O)n1 (configuration not stated)	–	–	–	–	–	–	–	–	–	–	–	0.25 µM	27 µM	34 µM	0.26 µM	38 µM	1.35 µM
